In the RNAGym collection of RNA variant scans (doi:10.1126/science.aae0568) one finds yeast fitness data, which are given here for 37 variants.

Fewer inactive variants are shown than the library holds.

B1: tRNA (parent)
chain: GUUCCGUUGGCGUAAUGGUAACGCGUCUCCCUCCUAAGGAGAAGACUGCGGGUUCGAGUCCCGUACGGAACG

The variants in this data set derive from B1. Kind of data set: yeast fitness relative to wild type (ratio to wild type); higher = fitter; tRNA-Arg(CCU), competitive growth, 37 C, YPD. The procedure, abridged: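 Variants of the tRNA-Arg(CCU) gene, chemically synthesised with a 3% per-site mutation rate at 69 sites, were placed at the native genomic locus in Saccharomyces cerevisiae. The pooled strains were competed in YPD at 37°C for 24 hours in six parallel replicates. Gene amplicons from the start population and from each end population were read by 100-nucleotide paired-end sequencing. Darwinian fitness relative to wild type came from changes in genotype frequencies; genotypes needed ≥ 100 starting reads, and estimates < 0.5 were set to 0.5.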
With GUUCCGUUGGCGUAAUGGUAACGCGUCUCCCUCCUAAGGAGAAGACUGCGGGUUCGAGUCUCGUACGGACCG [C61U A70C], the yeast fitness amounted to 0.939.

With GUUCCGUUGGCGUAGUGGUAACGCCUCUCCUUCCUAAGGAGAAGACUGCGGGUUCGAGUCCCGUACGGAUCG [A15G G25C C31U A70U], the yeast fitness is no more than 0.5.

For GUUCCGUUGGCGUAAUAGUAACGCGUCUCCAACCUAAGGAGAAGACUGCGGGUUCGGGUCCCGUACGGAACG [G17A C31A U32A A57G], the yeast fitness stood at 0.545.

With GUUCCGUUGGCGUAAUGGUAACGCGUCUCCCACCUAAGGAGACGACUGAGGGUUCGAGUCCCGUACGGAACG [U32A A43C C49A], the yeast fitness came out at 0.542.

In the case of GUUCCGGUGGCGUAAUGGUAACGCGUCUCCCCCCUAAGGAGAAGACUGCGGGUUCGAGUCCCGUGCGGAACG [U7G U32C A65G], the yeast fitness worked out at 0.795.

Regarding GUUCCGUUGGCGUAAUGGUAACGCGUCUCCCUCCUAAGGAGUAGAUUGCGGGUUCGAGUCCUGUACGGAACG [A42U C46U C62U], the yeast fitness is 0.89.

As for GUUCCGUUGGCGUAAUGGUAACGCGUCUCCCUGCUGAGGAGAAGACUGCGCGUUCGAGUCCCGAAUGGCACG [C33G A36G G51C U64A C66U A69C], the yeast fitness is no more than 0.5.

Turning to GUUCCGGUGGCGUAAUGGUAACGCGUCUGCCUCCCAAGGAGAAGAUUGCGGGUUCGAGUCCCGUACGGAACG [U7G C29G U35C C46U], the yeast fitness was no more than 0.5.

Turning to GUUCCGUUGGCGUAACGGUAACGCGUCUCCCUCCUGAGGAGAAGACUGCAGGUUCGAGUCCCGUACGGAACG [U16C A36G G50A], the yeast fitness is 0.594.

Turning to GUUCCGUUGGCGUAAUGGUAACGCGUCUCCCUCCUAAGGAGAGGACUACGGGUUCGAGUCCCGUACGGAACG [A43G G48A], the yeast fitness was found to be 0.933.

As to GUUCCGUUGGCGAGAUGGUAACGCGUCUCCCUCCUACGGAGAAGACUGCCCGUUCGAGUCCCGUACGGAACG [U13A A14G A37C G50C G51C], the yeast fitness stood at 0.566.

Consider GUUCCGUUGACGUAAUGGUAACGCGUCUCCCUCCUAAGGAAAAGACUGCGGGUUCGAGUCCCGUACGGAACG [G10A G41A], for which the yeast fitness is 0.661.

Take GUUCCGUUGGCGUAAUGGUAACGCGUCUCUCUCCAAAGGAGAAGACUGCGGGUUCGAGUCCCGUACGGAACG [C30U U35A]: the yeast fitness came to 0.63.

GUUCCGUUGGCGAAAUGGUAUGGCGUCUCCAUCCUAAGGAGAAGACUGCGGGUUCGAGUCCCGUACGGAACG [U13A A21U C22G C31A]: the yeast fitness was determined as 0.701.

Regarding GUUCCGUUGGCGUAAUGGUAACGCGUCUCCCUCCUAAGGCGAAGACUGCCGGUUCGAGUCCCGUACGGAACG [A40C G50C], the yeast fitness came to 0.644.

Take GCUCCGUUGGCGUAAUGGUGACGCGUCUCUCUCCUAAGGAGAAGACUGCGGGUUCGAGUCCCGUACGGAACG [U2C A20G C30U]: the yeast fitness stood at 0.576.

On to GUUCGGUUGGCGUAAUCGUAACGCAUCUCCCUCCUAAGGCGAAGACUGCGGGUUCGAGUCCCGUACGAAACG [C5G G17C G25A A40C G68A], for which the yeast fitness was no more than 0.5.

On to GUUCCGUUGGCGUAAUGGUAACGCGUCUCCCUCCAAAGGAGAAGGCUGCGGGUUCGAGUCCCGUACGGAACG [U35A A45G], for which the yeast fitness came to 0.759.

As to GUUCCGUUGGCGUAAUGGUAACGCGUCUCCCUCCUAAGGAAAAGACUGCGGGUUCGAGGCCCGUACGGAACG [G41A U59G], the yeast fitness was determined as 0.822.

On to GUCCCGUUGGCGUAAUGGUAACGCGUCUCCCUCCUAAGGAGAAGAUUGCGGGUUCGAGUCCCGUACGGUACG [U3C C46U A69U], for which the yeast fitness was 0.789.

With GUUCCGUCGGCGUAAUGGUAACGCGUCUCCCUCCUAAGGAGAAGACUCCGGGUUCGAGUCCCGUACGGAACG [U8C G48C], the yeast fitness came out at 0.843.

Regarding GUCCCGUUGGCGUAAUGGUAACACGUCUCCCUCCGAAGGAGGAGACUGCGGGUUCGAGUCCCGUACGGAACG [U3C G23A U35G A42G], the yeast fitness is no more than 0.5.

Take GUUCCGUUGGCGUAAUGGUAACGCGUCACCCUCCUAAAGAGAAGACUGCGGGUUGGAGUCCCGUACGGAACG [U28A G38A C55G]: the yeast fitness is no more than 0.5.

Consider GUUCCGUUGGCGUAAUGGAAACGCGUCUCCCUCCUAAGGAGAAGACUGCGGGUUCGAGUCCCGUACGGUACG [U19A A69U], for which the yeast fitness was found to be 1.04.

For the variant GUUCCGUUGGGGUAAUGGUAACGCGUCUCCCUCAUAAGGAGAAGACUGCGGGUUCGAGUACCGUACGGAACG [C11G C34A C60A], the yeast fitness is no more than 0.5.

As for GUUCCGUUGGCGUAAUGGUAACGGGUCUCCCUCCUAAGGAGAAGACUGCGGGUUCGAGUCCCGUGCGGAACG [C24G A65G], the yeast fitness amounted to 0.703.

As for GUUCUGUUGGCGUAAUGGUAACGCGUCUCCGUCCUAAGGGGAAGGGUACGGGUUCGAGUCCCGUACGGAACG [C5U C31G A40G A45G C46G G48A], the yeast fitness is no more than 0.5.

Regarding GUUGCGGUGGCGGAAUGGUUACGCGUCUCCAUCGUAAGGAGCAGACUGCGGGUUCGAGUCCCGUACGGAACG [C4G U7G U13G A20U C31A C34G A42C], the yeast fitness is no more than 0.5.

With GUUGCGUUGGCGUAAUGGUAACGCGUCUCCCUCCUAAGGAGAAGUCUGCGGGUUCGAGUCCUGUACGAAACG [C4G A45U C62U G68A], the yeast fitness was no more than 0.5.

With GUUCCGUUGGCGUAUUGGUAACGCGUCUCCCUGGUAAGGAGAAGUCUGCGAGUUCGAGUCCCGUACGGAACG [A15U C33G C34G A45U G51A], the yeast fitness was no more than 0.5.

Consider GUUGCGUUGGCGUAAUGGUAACAAGUCUCCAUCCUGAGGAGAAGACUGCGGGUUCGAGUCCCGUACGGAACG [C4G G23A C24A C31A A36G], for which the yeast fitness was no more than 0.5.

Take GUUCCGUUGGCGUAAUGGUCGCGCGUCUCCCUCCUAAGGAGAAGACUGCGGGUUCGAGUCCCGUACGGACCG [A20C A21G A70C]: the yeast fitness stood at 0.803.

Turning to GUUCCGUUGGCGUAAUGGUAACGCGUCUCCCUCCAAAGGAGAAGACUGCGGGUUCGCGUCCCGAACGAAACG [U35A A57C U64A G68A], the yeast fitness was no more than 0.5.

On to GUUCUGUUGGCGUACUGGUAACGCGUCUCCCUCGUAGGGAGAAGACUGCGGGUUCGAGUCCCGUGCGGAACG [C5U A15C C34G A37G A65G], for which the yeast fitness was no more than 0.5.

As for GAUGCGUUGGCGUAAUGGUAACGCGUCUCCCUCCUAAGGAGAAGACUGCGGGUUCAAAUCCCGUCCGGAACG [U2A C4G G56A G58A A65C], the yeast fitness is no more than 0.5.

Consider GUUCCGUUGGCGUAAUGCUAACGGGUCUCCCUCCUAAGGAGAAGACUGGGGGUUCGAGUCUCGUACGGAACG [G18C C24G C49G C61U], for which the yeast fitness is no more than 0.5.

As to GUUCCGUUGGCGUAAUGGUAACGCGUCUCCCUCCUAAGGAGAAGACUGCGGGUUCGAGUCCUGUACGGACCG [C62U A70C], the yeast fitness worked out at 0.91.
